Results from ChEMBL document CHEMBL1145824, “Simplified discodermolide analogues: synthesis and biological evaluation of 4-epi-7-dehydroxy-14,16-didemethyl-(+)-discodermolides as microtubule-stabilizing agents” (J Med Chem, 2003).

Legend:
[1] = test system: tubulin (Bos taurus); assay: Percent assembly of bovine brain tubulin induced by compound at 10 uM versus that caused by 10 uM paclitaxel
[2] = test system: PC-3; assay: Inhibitory concentration against PC3 (prostate) cells; format: functional; conditions: Homo sapiens
Outline: (§1)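 Cells plated at 500-2000/well, allowed to attach and grow 48 h, then exposed continuously for 72 h to vehicle (4% DMSO) or agent. Initial screen at 5-fold dilutions; GI50 then set by a repeat screen of five 2-fold dilutions centred on the estimate, in quadruplicate. A time-zero plate was included. Cell number was read by MTS/phenazine methanesulfonate absorbance (490 minus 630 nm). Values are means ± SD, N=4.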

[3] = Inhibitory concentration against […] (breast) cells; format: functional; conditions: Homo sapiens
Outline: as §1

[4] = Percent competition for binding to preformed microtubules by 4 uM as against 2 uM of 3[H]paclitaxel; format: functional
Outline: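 Microtubules preformed from 2 µM bovine brain tubulin with 20 µM ddGTP in monosodium glutamate, 30 min at 37 °C. Then 2 µM [3H]paclitaxel plus 4 µM agent (final concentrations) was added for 30 min at 37 °C. Samples were centrifuged at 14000 rpm for 20 min at room temperature, and supernatant radioactivity was counted. Bound = total minus free, normalized to the no-inhibitor control.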

[5] = test system: 2008; assay: Inhibitory concentration against 2008 (ovarian) cells; format: functional; conditions: Homo sapiens
Outline: as §1

[6] = test system: A549; assay: Antiproliferative potency determined as inhibitory concentration against A549 cells; format: functional, cell-based; conditions: Homo sapiens
Outline: (§2)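 MTS growth-inhibition assay. Cells seeded at 500-2000/well, attached and grown 48 h, then given agent or vehicle (4% DMSO) for 72 h continuous exposure. A time-zero plate was read. Initial 5-fold dilution screen, then 2-fold dilutions (five concentrations) centred on the estimated GI50, in quadruplicate. Read-out A490 minus A630 with phenazine methanesulfonate as electron acceptor. Mean ± SD, N = 4 over 10 concentrations.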

[7] = Antiproliferative potency determined as inhibitory concentration against MG63 cells; format: functional, cell-based; conditions: Homo sapiens, MG-63
Outline: as §2

With `C=C/C=C\[C@H](C)[C@H](OC(N)=O)[C@@H](C)[C@H](O)CC/C=C\C(C)[C@@H](O)[C@@H](C)/C=C\CC[C@@H]1O[C@@H](OC)[C@H](C)[C@@H](OCOC)[C@@H]1C` (stereo partly drawn) the Activity [1] was 11%, the GI50 [2] was 15000 nM and the GI50 [3] was 3400 nM. For the same compound, the Activity [4] was 19% and the GI50 [5] was 4700 nM.

With `COCO[C@H]1[C@@H](C)[C@H](CC/C=C\[C@H](C)[C@H](O)[C@@H](C)/C=C\CC[C@@H](O)[C@H](C)COC(N)=O)OC(=O)[C@@H]1C` the Activity [1] was <5%, the GI50 [2] was > 50000 nM and the GI50 [3] was 30000 nM. The Activity [4] was 13% and the GI50 [5] was > 50000 nM.

Work on `C=C/C=C\C(C)C(OC(N)=O)[C@@H](C)[C@H](O)[C@@H](C)C/C(C)=C\C(C)[C@@H](O)[C@@H](C)/C=C\C(O)C[C@@H]1OC(=O)C(C)=C[C@H]1C` (stereo partly drawn) yielded an IC50 [6] of 1.8 nM.

With `C=C/C=C\C(C)C(OC(N)=O)[C@@H](C)[C@H](OC(C)=O)C(C)C/C(C)=C\C(C)[C@@H](O)[C@@H](C)/C=C\C(O)C[C@@H]1OC(=O)[C@H](C)[C@@H](OC(C)=O)[C@H]1C` (stereo partly drawn) the IC50 [6] was 524 nM.

For `C=C/C=C\C(C)C(OC(N)=O)[C@@H](C)[C@H](O)C(C)C/C(C)=C\C(C)[C@@H](O)[C@@H](C)/C=C\C(C[C@@H]1OC(=O)[C@H](C)[C@@H](OC(C)=O)[C@H]1C)OC(C)=O` (stereo partly drawn), the IC50 [6] was 0.8 nM.

With `C=C/C=C\C(C)C(OC(N)=O)[C@@H](C)[C@H](O)[C@@H](C)C/C=C\C(C)[C@@H](O)[C@@H](C)/C=C\C(O)C[C@@H]1OC(=O)C(C)[C@@H](O)[C@H]1C` (stereo partly drawn) the IC50 [6] was 7.8 nM.

`C=C/C=C\C(C)C(OC(N)=O)[C@@H](C)[C@H](O)CC/C(C)=C\C(C)[C@@H](O)[C@@H](C)/C=C\C(O)C[C@@H]1OC(=O)[C@H](C)[C@@H](O)[C@H]1C` (stereo partly drawn) showed an IC50 [7] of 10 nM.

For `C=C/C=C\[C@H](C)[C@H](OC(N)=O)[C@@H](C)[C@H](O)CC/C=C\C(C)[C@@H](O)[C@@H](C)/C=C\CC[C@@H]1OC(=O)[C@H](C)[C@@H](O)[C@@H]1C` (stereo partly drawn), the Activity [1] was 11%, the GI50 [2] was 7500 nM and the GI50 [3] was 2100 nM. It also gave an Activity [4] of 21% and a GI50 [5] of 5200 nM.

For `C=C/C=C\[C@H](C)[C@H](OC(N)=O)[C@@H](C)[C@H](O)[C@@H](C)C/C(C)=C\[C@H](C)[C@@H](O)[C@@H](C)/C=C\[C@@H](O)C[C@@H]1OC(=O)[C@H](C)[C@@H](O)[C@H]1C` [DISERMOLIDE], the Activity [1] was 14%, the GI50 [2] was 3000 nM and the GI50 [3] was 2600 nM. It also gave an Activity [4] of 32% and a GI50 [5] of 1500 nM.

For `CCCCCC[C@H](OC(N)=O)[C@@H](C)[C@H](O)CC/C=C\C(C)[C@@H](O)[C@@H](C)/C=C\CC[C@@H]1O[C@@H](OC)[C@H](C)[C@@H](OCOC)[C@@H]1C` (stereo partly drawn), the Activity [1] was 6%, the GI50 [2] was > 50000 nM and the GI50 [3] was 24000 nM. It also gave an Activity [4] of 9% and a GI50 [5] of 29000 nM.

In the case of `C=C/C=C\C(C)C(OC(N)=O)[C@@H](C)[C@H](O)[C@@H](C)C/C(C)=C\C(C)[C@@H](O)[C@@H](C)/C=C\C(O)C[C@@H]1OC(=O)[C@H](C)[C@@H](O)[C@H]1C` (stereo partly drawn), the Activity [1] is reported as >100%, the GI50 [2] is reported as 67 nM and the GI50 [3] is reported as 16 nM. For the same compound, the IC50 [6] was 3.8 nM, the Activity [4] was 64% and the IC50 [7] was 6 nM. For the same compound, the GI50 [5] was 72 nM.

`C=C/C=C\[C@H](C)[C@H](OC(N)=O)[C@@H](C)[C@H](O)CC/C=C\C(C)[C@@H](O)[C@@H](C)/C=C\CC[C@@H]1OC(=O)[C@H](C)[C@@H](OCOC)[C@@H]1C` (stereo partly drawn) showed an Activity [1] of 27%, a GI50 [2] of 1800 nM and a GI50 [3] of 870 nM. It also gave an Activity [4] of 57% and a GI50 [5] of 650 nM.

Compound `C=C/C=C\C(C)C(OC(N)=O)[C@@H](C)[C@H](O)[C@@H](C)C/C=C/C(C)[C@@H](O)[C@@H](C)/C=C\C(O)C[C@@H]1OC(=O)C(C)[C@@H](O)[C@H]1C` (stereo partly drawn) has an IC50 [6] of 485 nM.

`C=C/C=C\C(C)C(OC(N)=O)[C@@H](C)[C@H](O)[C@@H](C)C/C(C)=C\C(C)[C@@H](O)[C@@H](C)/C=C\CC[C@@H]1OC(=O)C=C[C@H]1C` (stereo partly drawn) gave an IC50 [6] of 11.4 nM.

In the case of `C=C/C=C\C(C)C(OC(N)=O)[C@@H](C)[C@H](O)C(C)C/C(C)=C\C(C)[C@@H](O)[C@@H](C)/C=C\C(C[C@@H]1OC(=O)[C@H](C)[C@@H](O)[C@H]1C)OC(C)=O` (stereo partly drawn), the IC50 [6] is reported as 0.8 nM.

`CCCCCC(C)(C)[C@H](OC(N)=O)[C@@H](C)[C@H](O)CC/C=C\C(C)[C@@H](O)[C@@H](C)/C=C\CC[C@@H]1O[C@@H](OC)[C@H](C)[C@@H](OCOC)[C@@H]1C` (stereo partly drawn) showed an Activity [1] of 9%, a GI50 [2] of 38000 nM and a GI50 [3] of 23000 nM. For the same compound, the Activity [4] was 15% and the GI50 [5] was 42000 nM.

In the case of `CC(=O)O[C@H]1C(=O)[C@@]2(C)[C@H]([C@H](OC(=O)c3ccccc3)[C@]3(O)C[C@H](OC(=O)[C@H](O)[C@@H](NC(=O)c4ccccc4)c4ccccc4)C(C)=C1C3(C)C)[C@]1(OC(C)=O)CO[C@@H]1C[C@@H]2O` [PACLITAXEL], the Activity [1] is reported as 100%, the GI50 [2] is reported as 15 nM and the GI50 [3] is reported as 2.4 nM. It also gave an IC50 [6] of 1.4 nM, an Activity [4] of 37% and a GI50 [5] of 9.2 nM.

`C=C/C=C\C(C)C(OC(N)=O)[C@@H](C)[C@H](O)C(C)C/C(C)=C\C(C)[C@@H](OC(C)=O)[C@@H](C)/C=C\C(O)C[C@@H]1OC(=O)[C@H](C)[C@@H](OC(C)=O)[C@H]1C` (stereo partly drawn) showed an IC50 [6] of 164 nM.

With `C=C/C=C\C(C)C(OC(N)=O)[C@@H](C)[C@H](O)C(C)C/C(C)=C\C(C)[C@@H](O)[C@@H](C)/C=C\C(O)C[C@@H]1OC(=O)[C@H](C)[C@@H](OC(C)=O)[C@H]1C` (stereo partly drawn) the IC50 [6] was 3.8 nM.
